Reference: ChEMBL document CHEMBL4024774 (J Med Chem, 2017)

Experiments:
[1] = molecular target: Sodium-dependent dopamine transporter (Rattus norvegicus, UniProt P23977); assay: Displacement of [3H]WIN35428 from Sprague-Dawley rat brain DAT after 120 mins by liquid scintillation counting method
In short: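 Rat striatal membranes (male Sprague-Dawley) in sucrose phosphate buffer pH 7.4. […] Terminated by filtration on GF/B filters presoaked in 0.05% PEI, then scintillation counting.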

[2] = molecular target: Sodium-dependent serotonin transporter (Rattus norvegicus, UniProt P31652); assay: Displacement of [3H]citalopram from Sprague-Dawley rat brain SERT after 60 mins by liquid scintillation counting method
Sodium-dependent serotonin transporter, sequence (P31652 whole entry): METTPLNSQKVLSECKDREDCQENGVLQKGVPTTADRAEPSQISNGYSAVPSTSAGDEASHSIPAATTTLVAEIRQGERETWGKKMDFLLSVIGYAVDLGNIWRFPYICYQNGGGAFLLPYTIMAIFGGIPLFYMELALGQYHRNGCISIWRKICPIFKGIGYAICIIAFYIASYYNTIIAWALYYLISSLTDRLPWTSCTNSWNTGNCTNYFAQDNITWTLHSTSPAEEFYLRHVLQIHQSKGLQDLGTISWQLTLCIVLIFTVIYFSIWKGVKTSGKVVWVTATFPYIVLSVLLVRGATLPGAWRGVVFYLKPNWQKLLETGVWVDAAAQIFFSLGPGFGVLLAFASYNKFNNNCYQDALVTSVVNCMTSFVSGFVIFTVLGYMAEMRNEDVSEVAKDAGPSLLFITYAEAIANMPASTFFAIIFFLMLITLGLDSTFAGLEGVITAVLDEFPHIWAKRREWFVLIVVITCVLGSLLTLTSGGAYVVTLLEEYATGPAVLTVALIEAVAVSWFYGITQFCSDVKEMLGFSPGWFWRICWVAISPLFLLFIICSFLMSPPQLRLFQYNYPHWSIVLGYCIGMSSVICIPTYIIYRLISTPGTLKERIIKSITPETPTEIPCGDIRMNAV
In short: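 Male Sprague-Dawley rat brain stem membranes in 50 mM Tris with 120 mM NaCl and 5 mM KCl, pH 7.4. […] Nonspecific binding with 10 μM fluoxetine. Filtered on GF/B filters presoaked in 0.3% PEI, scintillation counted.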

[3] = Displacement of [3H]nisoxetine from Sprague-Dawley rat brain NET after 180 mins by liquid scintillation counting method
In short: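 Frontal cortex membranes from male Sprague-Dawley rats in 50 mM Tris, 120 mM NaCl, 5 mM KCl, pH 7.4. […] Nonspecific binding with 1 μM desipramine. Methanol level held constant across tubes. Filtered on GF/B filters in 0.05% PEI.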

[4] = Inhibition of […] uptake at human DAT […] mutant expressed in African green monkey COS7 cells after 90 mins; type: cell-based
In short: (§1)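 Whole COS7 cells transiently expressing human DAT WT or the Y156F mutant, washed in ice-cold uptake buffer. Incubated with [³H]WIN 35,428 and inhibitor (1 nM–1 mM, 12 concentrations) at 5 °C to equilibrium (>90 min). Triplicates. Ki from IC50 by nonlinear regression and Cheng–Prusoff. Ratio is Y156F Ki over WT Ki.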

[5] = molecular target: T1, Sodium-dependent dopamine transporter (Homo sapiens, UniProt Q01959); assay: Inhibition of [3H]DA uptake at wild type human DAT expressed in African green monkey COS7 cells after 5 mins by beta scintillation counting method; type: cell-based
T1 sequence (Q01959 whole entry): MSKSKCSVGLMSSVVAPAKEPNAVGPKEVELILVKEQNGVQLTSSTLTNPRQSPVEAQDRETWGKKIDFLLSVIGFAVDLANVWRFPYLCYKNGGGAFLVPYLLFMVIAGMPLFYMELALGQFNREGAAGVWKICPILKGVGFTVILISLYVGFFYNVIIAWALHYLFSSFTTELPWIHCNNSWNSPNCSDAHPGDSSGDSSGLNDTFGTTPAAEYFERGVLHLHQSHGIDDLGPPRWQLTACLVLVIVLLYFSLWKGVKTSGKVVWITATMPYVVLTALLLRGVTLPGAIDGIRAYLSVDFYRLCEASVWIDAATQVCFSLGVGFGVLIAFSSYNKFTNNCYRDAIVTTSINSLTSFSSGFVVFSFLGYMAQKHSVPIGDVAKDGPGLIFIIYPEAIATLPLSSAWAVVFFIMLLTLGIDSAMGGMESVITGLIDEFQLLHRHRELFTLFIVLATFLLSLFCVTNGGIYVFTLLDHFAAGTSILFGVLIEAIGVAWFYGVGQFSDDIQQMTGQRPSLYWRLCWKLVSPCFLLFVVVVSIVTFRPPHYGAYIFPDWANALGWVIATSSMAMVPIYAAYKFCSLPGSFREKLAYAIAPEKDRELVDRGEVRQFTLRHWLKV
In short: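 COS7 cells transiently transfected with synthetic human DAT and assayed 2 days later. Preincubated with inhibitor (1 nM–1 mM, 12 concentrations) in HEPES uptake buffer pH 7.4 containing ascorbate and a COMT inhibitor. 6–10 nM [³H]DA added for 5 min at rt. Nonspecific uptake with 1 μM nomifensine. Cells lysed in SDS and scintillation counted. Run in triplicate. Ki from IC50 by Cheng–Prusoff.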

Homo sapiens = species on record: Homo sapiens; assay: Selectivity ratio of Ki for human DAT […] mutant expressed in African green monkey COS7 cells to Ki for wild type human DAT expressed in African green monkey COS7 cells; type: cell-based; in short: as §1
[6] = molecular target: T1, Sodium-dependent dopamine transporter; assay: Inhibition of […] uptake at wild type human DAT expressed in African green monkey COS7 cells after 90 mins; type: cell-based; in short: as §1
[7] = molecular target: Voltage-gated inwardly rectifying potassium channel KCNH2 (Homo sapiens, UniProt Q12809); assay: Displacement of [3H]Dofetilide from human ERG expressed in HEK cells after 180 mins by scintillation counting method; type: cell-based
Voltage-gated inwardly rectifying potassium channel KCNH2, sequence (Q12809 whole entry): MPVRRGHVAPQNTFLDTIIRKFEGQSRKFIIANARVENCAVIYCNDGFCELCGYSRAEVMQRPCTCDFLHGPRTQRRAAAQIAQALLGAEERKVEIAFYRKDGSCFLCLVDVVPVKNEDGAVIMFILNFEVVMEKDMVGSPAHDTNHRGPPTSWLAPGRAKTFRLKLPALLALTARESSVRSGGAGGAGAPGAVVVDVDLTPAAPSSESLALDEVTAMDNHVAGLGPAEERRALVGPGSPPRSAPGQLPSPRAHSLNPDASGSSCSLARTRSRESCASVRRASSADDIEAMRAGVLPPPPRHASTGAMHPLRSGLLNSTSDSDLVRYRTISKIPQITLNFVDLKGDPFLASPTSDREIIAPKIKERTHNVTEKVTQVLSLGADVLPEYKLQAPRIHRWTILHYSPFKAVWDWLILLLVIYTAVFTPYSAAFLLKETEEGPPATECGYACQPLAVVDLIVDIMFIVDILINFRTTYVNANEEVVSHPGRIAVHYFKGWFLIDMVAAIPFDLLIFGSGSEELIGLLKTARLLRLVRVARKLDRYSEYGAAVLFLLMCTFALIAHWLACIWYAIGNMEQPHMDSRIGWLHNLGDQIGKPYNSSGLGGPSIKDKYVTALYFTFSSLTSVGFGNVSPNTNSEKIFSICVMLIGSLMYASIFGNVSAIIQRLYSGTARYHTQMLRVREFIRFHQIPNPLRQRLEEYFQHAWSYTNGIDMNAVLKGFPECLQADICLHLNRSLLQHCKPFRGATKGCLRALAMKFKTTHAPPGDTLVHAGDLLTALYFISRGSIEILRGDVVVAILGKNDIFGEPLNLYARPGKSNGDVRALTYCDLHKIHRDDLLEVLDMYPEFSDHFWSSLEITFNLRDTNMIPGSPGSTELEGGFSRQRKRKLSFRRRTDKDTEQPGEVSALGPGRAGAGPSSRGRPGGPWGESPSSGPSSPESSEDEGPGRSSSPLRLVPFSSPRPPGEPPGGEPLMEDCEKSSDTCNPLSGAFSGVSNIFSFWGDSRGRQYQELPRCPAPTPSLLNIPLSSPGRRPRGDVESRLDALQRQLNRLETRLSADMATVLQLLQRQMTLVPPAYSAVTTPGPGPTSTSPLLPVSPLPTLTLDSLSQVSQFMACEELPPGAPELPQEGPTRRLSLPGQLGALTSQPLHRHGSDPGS

[8] = Selectivity ratio of IC50 for human ERG expressed in HEK cells to Ki for Sprague-Dawley rat brain DAT; type: cell-based

Sodium-dependent dopamine transporter (Rattus norvegicus, UniProt P23977), sequence (P23977 whole entry): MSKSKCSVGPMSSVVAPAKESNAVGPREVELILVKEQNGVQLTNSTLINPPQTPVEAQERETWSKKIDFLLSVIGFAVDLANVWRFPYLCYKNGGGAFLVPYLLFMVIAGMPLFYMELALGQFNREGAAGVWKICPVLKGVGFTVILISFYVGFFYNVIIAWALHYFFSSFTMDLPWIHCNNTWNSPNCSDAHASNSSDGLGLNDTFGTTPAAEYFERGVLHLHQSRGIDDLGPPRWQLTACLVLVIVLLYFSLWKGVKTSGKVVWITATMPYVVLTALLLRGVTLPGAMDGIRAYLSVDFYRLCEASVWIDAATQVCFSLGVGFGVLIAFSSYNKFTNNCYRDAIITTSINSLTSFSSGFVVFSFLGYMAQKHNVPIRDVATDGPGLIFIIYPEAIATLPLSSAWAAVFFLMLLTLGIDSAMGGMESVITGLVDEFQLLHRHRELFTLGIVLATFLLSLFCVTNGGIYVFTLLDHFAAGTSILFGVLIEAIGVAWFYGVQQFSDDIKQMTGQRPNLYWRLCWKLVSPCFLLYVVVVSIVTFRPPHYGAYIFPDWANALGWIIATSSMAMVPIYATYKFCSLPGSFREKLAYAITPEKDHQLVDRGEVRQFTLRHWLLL

Row | Compound | Ki [1] | Ki [2] | Ki [3] | Ki [4] | Ki [5] | Ratio Ki (Homo sapiens) | Ki [6] | IC50 [7] | Selectivity ratio [8]
1 | CC(C)[C@@H](N)CN1C2CCC1CC(NC(c1ccc(F)cc1)c1ccc(F)cc1)C2 (some centres not stated) | 21 nM | 5400 nM | 2350 nM |  |  |  |  |  | 
2 | C=C[C@@H]1C2CCC(C[C@@H]1OC(c1ccc(F)cc1)c1ccc(F)cc1)N2CCN(C)C (mixture of isomers) | 13.5 nM | 5100 nM |  |  |  |  |  |  | 
3 | Cc1ccc(-c2cc(C3C(c4ccc(Cl)cc4)CC4CCC3N4C)on2)cc1 (configuration not stated) | 10.7 nM | 23500 nM | 1170 nM | 140 nM | 16 nM | 4 | 35 nM |  | 
4 | NCCN1C2CCC1CC(OC(c1ccc(F)cc1)c1ccc(F)cc1)C2 (configuration not stated) | 5.59 nM | 4600 nM | 1420 nM |  |  |  |  |  | 
5 | CN(C)CCN1C2CCC1CC(NC(c1ccc(F)cc1)c1ccc(F)cc1)C2 (configuration not stated) | 14.3 nM | 12000 nM | 4010 nM | 202 nM | 40 nM | 20 | 16 nM | 5480 nM | 383
6 | Cc1ccc(-c2cc([C@@H]3C4CCC(C[C@@H]3OC(c3ccc(F)cc3)c3ccc(F)cc3)N4C)on2)cc1 (mixture of isomers) | 93.5 nM | 4410 nM | 2710 nM |  |  |  |  |  | 
7 | CN1C2CCC1[C@@H](c1cc(-c3ccccc3)no1)C(OC(c1ccc(F)cc1)c1ccc(F)cc1)C2 (single isomer, unassigned) | 14.4 nM | 1320 nM | 413 nM | 183 nM | 212 nM | 6.5 | 28 nM |  | 
8 | CCCCN1C2CCC1CC(NC(c1ccc(F)cc1)c1ccc(F)cc1)C2 (configuration not stated) |  |  |  | 355 nM | 62 nM | 15 | 24 nM |  | 
9 | Fc1ccc(C(OC2CC3CCC(C2)N3CCc2c[nH]c3ccccc23)c2ccc(F)cc2)cc1 (configuration not stated) | 29.2 nM | 490 nM | 7350 nM | 1700 nM |  | 6.7 | 253 nM |  | 
10 | CCOC(=O)[C@@H]1C2CCC(C[C@@H]1OC(c1ccc(F)cc1)c1ccc(F)cc1)N2CC1CC1 (mixture of isomers) | 12 nM | 3730 nM | 555 nM |  |  |  |  |  | 
